From ChEMBL document CHEMBL1126613, “Centrally acting serotonergic agents. Synthesis and structure-activity relationships of C-1- or C-3-substituted derivatives of 8-hydroxy-2-(di-n-propylamino)tetralin” (J Med Chem, 1993) come the findings set out here.

“And” between values parts separate entries of the source, which are not always exact repeats. Equal values may be shown once.

The test system of assay [1] is Mus musculus. Briefly: Behavioral time in mouse face to face assay at 0 umol/kg administered subcutaneously. The format is functional. The procedure, abridged:
(§1)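 Male CF-1 mice (Charles River, 19-29 g), 8 pairs per dose, dosed sc, ip or orally in 0.25% methylcellulose or 0.1% citric acid; 30 min absorption housed with familiar partner. Pairs from different home cages placed in small litter-floored cage; face-to-face interaction duration scored visually for 3 min. Wilcoxon rank sum (two-tailed) vs daily control, p < 0.05.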

Assay [2] concerns Mus musculus. Briefly: Behavioral time in mouse face to face assay at 0.4 umol/kg administered subcutaneously. The format is functional. The procedure, abridged: as §1
For assay [3], the system named is Mus musculus. The assay is described as follows: Behavioral time in mouse face to face assay at 36 umol/kg administered subcutaneously. The format is functional. The procedure, abridged: as §1
The subject of assay [4] is Mus musculus. The assay is described as follows: Behavioral time in mouse face to face assay at 3.6 umol/kg administered subcutaneously. The format is functional. The procedure, abridged: as §1
The test system of assay [5] is Rattus norvegicus. The assay is described as follows: Effect on the synthesis rate of 5 HTP accumulation at the dose of 3.6 umol/kg in the rat ventral limbic brain region. The format is functional, Limbic system. The procedure, abridged: (§2)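 Male Sprague-Dawley rats dosed sc with drug or vehicle at time zero. NSD 1015 (100 mg/kg ip) given 15 min later to block aromatic decarboxylase. Brain DOPA and 5-HTP measured by electrochemical detection with peak integration. Expressed as percent change from NSD 1015 plus saline controls. Control and test groups N = 6 each, compared by unpaired t test.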

For assay [6], the system named is Mus musculus. Briefly: Tested in vivo for the effective dose administered orally in mouse hypothermia assay. The format is functional. Particulars: po. The procedure, abridged: (§3)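 Charles River CF-1 mice (18-22 g, 4 per dose), housed individually 20 min before testing. Rectal temperature taken before dosing and 20 min after (sc 0.1 mL; oral 0.2 mL by gavage needle). A drop of ≥2 °F counted as positive. Doses started at 30 mg/kg and fell by half-log until 0/4 responded.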

The subject of assay [7] is Rattus norvegicus. The assay is described as follows: Effect on the synthesis rate of dopamine (DOPA) accumulation at the dose of 3.6 umol/kg in the rat ventral limbic brain region. The format is functional, Limbic system. The procedure, abridged: as §2
Assay [8] concerns Mus musculus. Briefly: In vivo effective dose administered subcutaneously in mouse hypothermia assay. The format is functional. Particulars: sc. The procedure, abridged: as §3
In assay [9] the test system is Mus musculus. Briefly: Behavioral time in mouse face to face assay at 0.3 umol/kg administered perorally. The format is functional. The procedure, abridged: as §1
For assay [10], the system named is Rattus norvegicus. The assay is described as follows: Effect on the synthesis rate of 5 HTP accumulation at the dose of 9.7 umol/kg in the rat ventral limbic brain region. The format is functional, Limbic system. The procedure, abridged: as §2
Assay [11] concerns Mus musculus. The assay is described as follows: Behavioral time in mouse face to face assay at 0 umol/kg administered perorally. The format is functional. The procedure, abridged:
as §1

For assay [12], the system named is Rattus norvegicus. Briefly: Effect on the synthesis rate of dopamine (DOPA) accumulation at the dose of 9.7 umol/kg in the rat ventral limbic brain region. The format is functional, Limbic system. The procedure, abridged:
as §2

Assay [13] deals with Mus musculus. Briefly: Tested in vivo for the maximum temperature decrease in mouse hypothermia assay. The format is functional. The procedure, abridged:
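CF-1 mice (18-22 g, 4 per dose), dosed sc or orally. Rectal temperature measured before dosing and 20 min after. The mean maximum temperature drop (°F) at 20 min after any dose is recorded as an efficacy index.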

For assay [14], the system named is Rattus norvegicus. The assay is described as follows: Effect on the synthesis rate of dopamine (DOPA) accumulation at the dose of 3.5 uM/kg in the rat ventral limbic brain region. The format is functional, Limbic system. The procedure, abridged: as §2
Assay [15] relates to Felis catus. Briefly: Maximum decrease on arterial blood pressure at 1 mg/kg. The format is functional. The procedure, abridged: (§4)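 Adult cats (2.5-4.0 kg) anesthetized with ketamine 11 mg/kg im, then chloralose 80 mg/kg iv. Femoral artery cannulated for blood pressure, femoral vein for drug. Ventilated, paralyzed with gallamine 4 mg/kg iv, rectal temperature held at 37-38 °C. Cumulative iv doses given at 20-min intervals. Maximum decrease reported following a 1 mg/kg iv dose.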

Assay [16] deals with Mus musculus. The assay is described as follows: Behavioral time in mouse face to face assay at 3.5 umol/kg administered subcutaneously. The format is functional. The procedure, abridged:
as §1

The species entered for assay [17] is Felis catus. Briefly: Maximum decrease observed. The format is functional. Also on record: unit not given here.
For assay [18], the species on record is Felis catus. The assay is described as follows: Dose at which the SND has been reduced to 50% of the pretreatment value. The format is functional. The procedure, abridged: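 Adult cats (2.5-4.0 kg), ketamine 11 mg/kg im then chloralose 80 mg/kg iv, ventilated, gallamine-paralyzed, rectal temperature 37-38 °C. Sympathetic nerve discharge quantified by cumulative integration. Cumulative iv doses were given at 20-min intervals. Value is the dose reducing discharge to 50% of pretreatment.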

In assay [19] the test system is Rattus norvegicus. The assay is described as follows: Effect on the synthesis rate of 5 HTP accumulation at the dose of 3.5 umol/kg in the rat ventral limbic brain region. The format is functional, Limbic system. The procedure, abridged:
as §2

Assay [20] concerns Felis catus. Briefly: Dose on arterial blood pressure (BP) in anesthetized cat. The format is functional. The procedure, abridged: as §4
Assay [21] relates to Mus musculus. Briefly: Behavioral time in mouse face to face assay at 32.5 umol/kg administered perorally. The format is functional. The procedure, abridged:
as §1

The test system of assay [22] is Rattus norvegicus. Briefly: Effect on the synthesis rate of 5 HTP accumulation at the dose of 3.2 umol/kg in the rat ventral limbic brain region. The format is functional, Limbic system. The procedure, abridged: as §2
For assay [23], the system named is Mus musculus. Briefly: Behavioral time in mouse isolation-induced aggression assay at 0 umol/kg administered perorally. The format is functional. The procedure, abridged:
(§5)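 Male CF-1 mice. Residents were isolated singly for at least 1 month; group-housed intruders were kept 4-6/cage. Mice weighed 28-30 g at first test. Residents got drug ip or orally in 0.25% methylcellulose or 0.1% citric acid 30 min before an untreated intruder was introduced. Latency to fighting was recorded, capped at 600 s. Dosing was blind, 6/group (vehicle n = 12), Wilcoxon rank sum.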

In assay [24] the test system is Rattus norvegicus. The assay is described as follows: Effect on the synthesis rate of dopamine (DOPA) accumulation at the dose of 3.2 umol/kg in the rat ventral limbic brain region. The format is functional, Limbic system. The procedure, abridged: as §2
Assay [25] has as its system Mus musculus. The assay is described as follows: Behavioral time in mouse face to face assay at 3.2 umol/kg administered perorally. The format is functional. The procedure, abridged: as §1
Assay [26] concerns Mus musculus. Briefly: Behavioral time in mouse isolation-induced aggression assay at 32.5 umol/kg administered perorally. The format is functional. The procedure, abridged: as §5
Assay [27] has as its system Mus musculus. The assay is described as follows: Behavioral time in mouse isolation-induced aggression assay at 9.7 umol/kg administered perorally. The format is functional. The procedure, abridged:
as §5

Turning to `C=CCN[C@@H]1CCc2cccc(O)c2[C@@H]1CC=C`, the Time is given as 0.8 s in the assay with Mus musculus [1], 0.8 s in the assay with Mus musculus [2], 2.6 s with Mus musculus [3] and 0.5 s with Mus musculus [4]. In addition, the Change is -48% with Rattus norvegicus [5] and 38% with Rattus norvegicus [7]. Moreover, the results for the ED50 in the assay on Mus musculus [6] and in the assay on Mus musculus [8] were above 107 µmol/kg and 1.1 µmol/kg, respectively.
As to `CCCN[C@@H]1CCc2cccc(OC)c2[C@H]1CC1CC1`, the Time in the assay on Mus musculus [9] is 1.5 s; in the assay with Mus musculus [11] it was 2 s and 5 s. Moreover, the Change with Rattus norvegicus [10] is listed as -43.7%; in the assay on Rattus norvegicus [12], 18.7%. Also, the ED50 (commonly the midpoint of the dose-response relation) in the assay on Mus musculus [6] was 99 µmol/kg; in the assay with Mus musculus [8], 13 µmol/kg.
With `C=CC[C@H]1c2c(O)cccc2CC[C@H]1NCCC`, in the assay on Mus musculus [13], the TMP.decrease was 9.5 degrees F and 6.9 degrees F. Further, the Time in the assay on Mus musculus [1] stood at 2.8 s; in the assay with Mus musculus [2] it was 2.9 s; in the assay on Mus musculus [16], 3.9 s; in the assay with Mus musculus [3] it was 3.8 s. In addition, the Change in the assay on Rattus norvegicus [14] is given as 14%; in the assay with Rattus norvegicus [19], -53%. The Max decrease was found to be 55 in the assay with Felis catus [15] and 10 in the assay filed under Felis catus [17]. The ED50 in the assay filed under Felis catus [18] came to 0.09 µmol/kg; in the assay with Mus musculus [6] it was 61 µmol/kg; in the assay with Mus musculus [8], 1.1 µmol/kg. The compound also showed a BP in the assay with Felis catus [20] of 77%.
In turn, `C=CCN(CCC)[C@@H]1CCc2cccc(OC)c2C1=C` came in with a TMP.decrease with Mus musculus [13] of 3.6 degrees F. Also, the Time in the assay on Mus musculus [21] is 2.5 s; with Mus musculus [9], 1.9 s; in the assay on Mus musculus [23] it was 56 s; in the assay with Mus musculus [11], 0.7 s; in the assay with Mus musculus [25], 1.9 s; in the assay on Mus musculus [26], 416 s. The compound further displayed a Time with Mus musculus [27] of 61 s. Moreover, the figures for the Max decrease with Felis catus [15] and in the assay filed under Felis catus [17] were 51 and 20, respectively. The results for the Change with Rattus norvegicus [22] and with Rattus norvegicus [24] were -52% and -36%, respectively. Also, the results for the ED50 in the assay listed under Felis catus [18] and in the assay on Mus musculus [8] were 0.91 µmol/kg and above 97 µmol/kg, respectively. Besides, the BP with Felis catus [20] is given as 59%.
